# Calls of active or inactive are those of the source. The calls are words filed in the database; no cut-off is given here.
# How the values were obtained:
# [1] = target: Cytochrome P450 2C9 (Homo sapiens, UniProt P11712); experiment: Inhibition of CYP2C9 (unknown origin); assay type: ADME
# [2] = target: Cytochrome P450 2C19 (Homo sapiens, UniProt P33261); experiment: Inhibition of CYP2C19 (unknown origin); assay type: ADME
# [3] = Oral bioavailability in monkey plasma at 20 mg/kg measured up to 24 hrs by LC/MS analysis; assay type: ADME, organism-based, Macaca mulatta; details: rhesus monkey
# Method in brief: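 Monkey i.v./p.o. study: oral 20mg/kg in 10% DMSO, 0.1% Tween 80, 0.5% hydroxypropylmethylcellulose in water; i.v. dose 1mg/kg.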
# [4] = target: T1, Cytochrome P450 2C8 (Homo sapiens, UniProt P10632); experiment: Inhibition of CYP2C8 (unknown origin)
# T1 sequence (P10632 whole entry): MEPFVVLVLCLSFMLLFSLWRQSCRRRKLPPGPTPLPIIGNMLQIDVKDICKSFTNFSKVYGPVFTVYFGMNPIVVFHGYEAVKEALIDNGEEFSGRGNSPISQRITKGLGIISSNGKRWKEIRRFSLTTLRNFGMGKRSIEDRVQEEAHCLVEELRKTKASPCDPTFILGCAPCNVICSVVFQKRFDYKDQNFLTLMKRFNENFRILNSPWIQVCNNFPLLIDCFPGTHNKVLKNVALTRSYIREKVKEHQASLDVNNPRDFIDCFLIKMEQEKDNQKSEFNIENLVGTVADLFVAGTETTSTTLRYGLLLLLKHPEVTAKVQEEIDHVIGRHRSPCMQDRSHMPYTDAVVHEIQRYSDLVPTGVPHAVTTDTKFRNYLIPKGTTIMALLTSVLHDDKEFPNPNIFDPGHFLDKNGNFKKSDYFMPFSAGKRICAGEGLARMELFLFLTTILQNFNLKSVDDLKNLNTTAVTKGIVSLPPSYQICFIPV
# [5] = target: T2, Glucocorticoid receptor (Homo sapiens) (UniProt P04150); experiment: Agonist activity at glucocorticoid receptor in human HepG2 cells assessed as induction of tyrosine amino transferase activity measured after 20 hrs; assay type: cell-based; details: in the assay text read “primary hepatocytes” for “HepG2 cells”
# T2 sequence (whole entry): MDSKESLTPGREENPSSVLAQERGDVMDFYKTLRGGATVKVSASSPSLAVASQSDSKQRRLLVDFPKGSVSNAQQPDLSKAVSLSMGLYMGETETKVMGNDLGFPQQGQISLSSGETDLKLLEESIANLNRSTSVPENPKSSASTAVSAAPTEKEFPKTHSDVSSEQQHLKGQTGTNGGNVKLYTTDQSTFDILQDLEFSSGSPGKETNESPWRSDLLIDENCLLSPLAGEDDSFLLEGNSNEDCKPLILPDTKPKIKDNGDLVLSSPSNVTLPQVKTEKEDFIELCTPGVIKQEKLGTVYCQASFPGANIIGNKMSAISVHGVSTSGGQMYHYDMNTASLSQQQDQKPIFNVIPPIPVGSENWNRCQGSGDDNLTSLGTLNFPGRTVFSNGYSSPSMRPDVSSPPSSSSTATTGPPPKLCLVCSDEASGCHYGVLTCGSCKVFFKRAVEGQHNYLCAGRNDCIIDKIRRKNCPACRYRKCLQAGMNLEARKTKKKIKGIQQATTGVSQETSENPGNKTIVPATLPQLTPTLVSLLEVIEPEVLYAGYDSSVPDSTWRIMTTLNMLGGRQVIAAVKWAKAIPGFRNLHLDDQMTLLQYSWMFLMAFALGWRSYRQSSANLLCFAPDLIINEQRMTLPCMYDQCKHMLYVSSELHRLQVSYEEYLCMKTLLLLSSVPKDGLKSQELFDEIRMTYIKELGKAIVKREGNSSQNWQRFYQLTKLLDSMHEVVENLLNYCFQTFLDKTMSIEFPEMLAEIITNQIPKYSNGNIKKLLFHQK
# Method in brief: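 HepG2 cells in charcoal-stripped FBS RPMI, 25,000 cells/well, 24 h; assay media with 10 µM forskolin. 30 min pre-incubation in 0.1% DMSO, then compound (8-point half-log, 10 µM to 0.003 µM final) for 20 h at 37°C. TAT in lysate with tyrosine, alpha-ketoglutarate and pyridoxal phosphate, 2 h at 37°C, KOH stop, A340. EC50 from 4-parameter fit of % activation of basal TAT.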
# [6] = target: T3, Glucocorticoid receptor (Rattus norvegicus) (UniProt P06536); experiment: Partial agonist activity at rat glucocorticoid receptor in primary hepatocytes assessed as induction of tyrosine amino transferase activity at 10 uM measured after 20 hrs; assay type: cell-based
# T3 sequence (whole entry): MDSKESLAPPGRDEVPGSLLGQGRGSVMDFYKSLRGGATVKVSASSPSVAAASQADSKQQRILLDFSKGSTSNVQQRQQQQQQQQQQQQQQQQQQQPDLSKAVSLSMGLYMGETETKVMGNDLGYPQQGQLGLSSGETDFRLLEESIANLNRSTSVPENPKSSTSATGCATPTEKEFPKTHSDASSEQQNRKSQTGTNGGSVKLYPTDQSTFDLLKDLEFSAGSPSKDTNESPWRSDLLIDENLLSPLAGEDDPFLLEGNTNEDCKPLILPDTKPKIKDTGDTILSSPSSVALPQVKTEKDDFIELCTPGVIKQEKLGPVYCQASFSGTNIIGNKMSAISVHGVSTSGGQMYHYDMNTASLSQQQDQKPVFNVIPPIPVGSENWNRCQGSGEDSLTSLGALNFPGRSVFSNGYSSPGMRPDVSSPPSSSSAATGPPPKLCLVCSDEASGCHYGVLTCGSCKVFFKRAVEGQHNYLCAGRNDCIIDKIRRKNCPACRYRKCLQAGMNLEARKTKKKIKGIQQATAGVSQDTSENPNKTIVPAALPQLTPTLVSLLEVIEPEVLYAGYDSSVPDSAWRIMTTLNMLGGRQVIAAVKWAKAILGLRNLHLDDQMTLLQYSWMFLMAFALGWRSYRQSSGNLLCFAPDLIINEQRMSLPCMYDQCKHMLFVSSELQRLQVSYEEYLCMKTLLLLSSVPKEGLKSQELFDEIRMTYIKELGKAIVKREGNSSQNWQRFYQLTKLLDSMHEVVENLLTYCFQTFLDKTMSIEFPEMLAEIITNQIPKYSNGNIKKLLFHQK
# [7] = target: Cytochrome P450 2D6 (Homo sapiens, UniProt P10635); experiment: Time-dependent inhibition of CYP2D6 (unknown origin); assay type: ADME
# Cytochrome P450 2D6, sequence (P10635 whole entry): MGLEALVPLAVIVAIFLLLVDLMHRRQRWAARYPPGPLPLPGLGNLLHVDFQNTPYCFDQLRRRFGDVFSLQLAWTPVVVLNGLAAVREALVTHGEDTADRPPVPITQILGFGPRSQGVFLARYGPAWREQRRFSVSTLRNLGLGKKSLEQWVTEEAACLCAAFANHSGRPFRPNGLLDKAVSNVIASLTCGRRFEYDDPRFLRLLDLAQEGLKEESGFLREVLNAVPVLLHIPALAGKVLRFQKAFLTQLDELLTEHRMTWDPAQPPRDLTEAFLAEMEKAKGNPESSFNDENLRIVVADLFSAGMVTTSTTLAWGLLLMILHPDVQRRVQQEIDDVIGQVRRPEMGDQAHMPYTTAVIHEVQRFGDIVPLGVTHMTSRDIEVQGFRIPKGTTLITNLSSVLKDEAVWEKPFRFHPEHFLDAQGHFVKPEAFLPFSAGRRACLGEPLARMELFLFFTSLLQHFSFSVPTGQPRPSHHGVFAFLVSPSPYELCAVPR
# Cytochrome P450 2C19, sequence (P33261 whole entry): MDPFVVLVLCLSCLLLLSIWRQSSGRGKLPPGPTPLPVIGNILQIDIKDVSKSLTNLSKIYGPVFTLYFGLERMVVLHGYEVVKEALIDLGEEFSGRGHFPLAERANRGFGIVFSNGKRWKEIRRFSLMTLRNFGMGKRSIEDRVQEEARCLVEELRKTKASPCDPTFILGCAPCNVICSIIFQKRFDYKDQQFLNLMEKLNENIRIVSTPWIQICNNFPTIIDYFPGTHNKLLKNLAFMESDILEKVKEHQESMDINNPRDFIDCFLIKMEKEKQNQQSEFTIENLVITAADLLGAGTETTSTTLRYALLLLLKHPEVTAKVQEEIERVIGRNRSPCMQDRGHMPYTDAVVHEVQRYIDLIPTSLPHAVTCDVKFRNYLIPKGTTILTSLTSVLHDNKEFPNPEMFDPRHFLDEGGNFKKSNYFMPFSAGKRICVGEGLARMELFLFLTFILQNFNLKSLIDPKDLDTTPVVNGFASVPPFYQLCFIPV
# Cytochrome P450 2C9, sequence (P11712 whole entry): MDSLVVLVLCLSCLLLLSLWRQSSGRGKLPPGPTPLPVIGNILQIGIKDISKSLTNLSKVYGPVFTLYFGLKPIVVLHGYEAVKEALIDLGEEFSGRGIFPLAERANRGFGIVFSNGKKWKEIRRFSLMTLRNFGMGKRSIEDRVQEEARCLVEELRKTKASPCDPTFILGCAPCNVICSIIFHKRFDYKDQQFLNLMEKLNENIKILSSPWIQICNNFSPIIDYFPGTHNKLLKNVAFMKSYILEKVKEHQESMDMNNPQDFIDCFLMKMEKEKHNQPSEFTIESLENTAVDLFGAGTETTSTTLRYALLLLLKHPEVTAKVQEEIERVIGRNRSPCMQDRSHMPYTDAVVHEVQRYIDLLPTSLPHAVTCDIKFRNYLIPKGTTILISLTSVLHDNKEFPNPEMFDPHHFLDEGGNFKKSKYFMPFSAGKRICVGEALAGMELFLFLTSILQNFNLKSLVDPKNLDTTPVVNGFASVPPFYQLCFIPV
compound,measurement,setting,value
Cn1cc(S(=O)(=O)N2CCC3=Cc4c(cnn4-c4ccc(F)cc4)C[C@]3(C(=O)c3cc(C(F)(F)F)ccn3)C2)cn1 [RELACORILANT],IC50,[1],2 µM
same,IC50,[2],8 µM
same,bioavailability,[3],88%
same,IC50,[4],0.21 µM
same,Emax,[5],0%
same,Activity,[6],Active
same,TDI,[7],Not Active
